Results reported in ChEMBL document CHEMBL1681787, “Synthesis and anti-HSV-1 activity of new 1,2,3-triazole derivatives” (Bioorg Med Chem, 2011).

Assays:
Human alphaherpesvirus 1 [1] = assay: Antiviral activity against Herpes simplex viruses 1 infected in vero cells assessed as inhibition of viral replication at 50 uM after 72 hrs by XTT assay; format: functional; conditions: Human alphaherpesvirus 1, Vero
Method in brief: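 Vero monolayers (10⁴ cells/well) infected with HSV-1 at 100 CCID50/well for 1 h. Inoculum removed, cells washed, medium with 50 µM compound added; acyclovir 50 µM as control. After 72 h XTT/PMS added to measure protection from virus-induced cytopathic effect. Means of triplicate experiments.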

[2] = Cytotoxicity against african green monkey Vero cells after 72 hrs by XTT assay; format: cell-based; conditions: chlorocebus sabaeus
Method in brief: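 Vero cells (10⁴ cells/well; DMEM, 5% FBS, 37 °C, 5% CO2) exposed to a range of compound concentrations for 72 h. XTT (2.5 mg/mL final) added with PMS 32 µg/mL, 4 h incubation, absorbance read at 492 nm with 620 nm reference. CC50 obtained by linear regression of dose-response curves; acyclovir included.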

Human alphaherpesvirus 1 [3] = assay: Antiviral activity against 5 MOI Herpes simplex viruses 1 infected in vero cells after 24 hrs by viral plaque number reduction assay; format: functional, organism-based; conditions: Human alphaherpesvirus 1, Vero
Method in brief: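 Vero cells in 6-well plates infected with HSV-1 at MOI 5 for 1 h at 37 °C, then treated with test compounds. After 24 h infected cells lysed, supernatant harvested and titred by plaque assay. IC50 = concentration inhibiting 50% of plaque formation versus untreated controls. Acyclovir positive control. Triplicate independent experiments.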

[4] = Selectivity index, ratio of CC50 for african green monkey vero cells to IC50 for Herpes simplex viruses 1; format: functional
Method in brief: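 Selectivity index computed as CC50 (XTT assay in Vero cells, 72 h) divided by IC50 (plaque number reduction against HSV-1 in Vero cells).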

Compound	IC50 (Human alphaherpesvirus 1 [3]) [µM]	inhibition at 50 µM (Human alphaherpesvirus 1 [1]) [%]	CC50 at 72 h [2] [µM]	Ratio CC50/IC50 [4]
Cc1ccc(S(=O)(=O)NNC(=O)c2nnn(Nc3ccc(Br)cc3)c2C)cc1		69		
Nc1nc2c(ncn2COCCO)c(=O)[nH]1 [ACYCLOVIR]	0.99	95	860	869
Cc1c(C(=O)NNS(=O)(=O)c2ccccc2)nnn1Nc1ccc(Br)cc1		31		
Cc1ccc(S(=O)(=O)NNC(=O)c2nnn(Nc3ccccc3)c2C)cc1		37		
Cc1c(C(=O)NNS(=O)(=O)c2ccccc2)nnn1Nc1ccc(Cl)cc1		57		
COc1ccc(S(=O)(=O)NNC(=O)c2nnn(Nc3ccccc3)c2C)cc1		54		

Second part, led by results:

IC50 (Human alphaherpesvirus 1 [3]) [µM]	Compound	inhibition at 50 µM (Human alphaherpesvirus 1 [1]) [%]	CC50 at 72 h [2] [µM]	Ratio CC50/IC50 [4]
37	COc1ccc(S(=O)(=O)NNC(=O)c2nnn(Nc3ccc(Br)cc3)c2C)cc1	77	971	26
1.3	Cc1ccc(S(=O)(=O)NNC(=O)c2nnn(Nc3ccc(F)cc3)c2C)cc1	88	1270	974
19	Cc1c(C(=O)NNS(=O)(=O)c2ccccc2)nnn1Nc1ccccc1	79	1510	80
1.26	Cc1c(C(=O)NNS(=O)(=O)c2ccccc2)nnn1Nc1cc(Cl)ccc1Cl	71	1170	932
